Converted amounts (≈) assume the structure as drawn. The source made the active and inactive calls. The rule behind the calls is not given here.
Experiments:
Rattus norvegicus [1] = experiment: Toxicity in rat assessed as decrease in core body temperature at 100 to 500 mg/kg, po; format: organism-based; conditions: in vivo
[2] = molecular target: Sodium channel protein type 1 subunit alpha (Homo sapiens, UniProt P35498); experiment: Inhibition of human NaV1.1
[3] = molecular target: Sodium channel protein type 8 subunit alpha (Homo sapiens, UniProt Q9UQD0); experiment: Inhibition of human NaV1.6
[4] = Volume of distribution in rat; format: ADME, organism-based; conditions: in vivo
[5] = molecular target: Voltage-gated inwardly rectifying potassium channel KCNH2 (Homo sapiens, UniProt Q12809); experiment: Inhibition of human ERG
[6] = Ratio of drug level in tibial nerve transection surgery model of rat treated with (2-(4-(3-chloro-4-(trifluoromethoxy)benzylcarbamoyl)-2-fluorophenylsulfonylimino)thiazol-3(2H)-yl)methyl dihydrogen phosphate at 3 to 10 mg/kg administered as iv bolus dose to IC50 for rat NaV1.3; format: ADME, organism-based; conditions: in vivo
[7] = Ratio of drug level in cynomolgus monkey treated with (2-(4-(3-chloro-4-(trifluoromethoxy)benzylcarbamoyl)-2-fluorophenylsulfonylimino)thiazol-3(2H)-yl)methyl dihydrogen phosphate at 30 mg/kg to IC50 for cynomolgus monkey NaV1.3; format: ADME, organism-based, Macaca fascicularis; conditions: in vivo
[8] = molecular target: Sodium channel protein type 5 subunit alpha (Homo sapiens, UniProt Q14524); experiment: Inhibition of human NaV1.5
Rattus norvegicus [9] = experiment: Toxicity in rat assessed as increase in blood pressure at 100 to 500 mg/kg, po; format: organism-based; conditions: in vivo
[10] = Oral bioavailability in rat; format: ADME, organism-based; conditions: in vivo
MDR1 = experiment: Efflux ratio of permeability across basolateral to apical over apical to basolateral side in RRCK cells expressing MDR1; format: ADME, cell-based, Canis lupus familiaris, MDCKII-LE; conditions: dog, MDCK-MDR1
[11] = Lipophilicity, log D of the compound; format: physicochemical; conditions: octanol/water
[12] = Protein binding in human plasma by equilibrium dialysis method; format: ADME, cell-free; conditions: read-out: PPB (converted)
How it was run: (§1)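 Plasma protein binding measured by equilibrium dialysis.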

[13] = Aqueous solubility of compound; format: physicochemical; conditions: buffer
[14] = molecular target: Sodium channel protein type 10 subunit alpha (Homo sapiens, UniProt Q9Y5Y9); experiment: Inhibition of human NaV1.8
[15] = Protein binding in dog plasma; format: ADME, cell-free, Canis lupus familiaris; conditions: read-out: PPB
[16] = Clearance in rat; format: ADME, organism-based; conditions: in vivo
CYP3A4 = CYP3A4 (Homo sapiens, UniProt P08684); experiment: Inhibition of CYP3A4 (unknown origin) at 3 uM by high throughput assay relative to control; format: ADME
[17] = Dissociation constant, pKa of compound; format: physicochemical
[18] = Protein binding in rat plasma by equilibrium dialysis method; format: ADME, cell-free; conditions: read-out: PPB (converted); how it was run: as §1
[19] = Clearance in human liver microsomes; format: ADME, microsome; conditions: read-out: CLH
[20] = molecular target: T1, Sodium channel protein type 3 subunit alpha (Homo sapiens, UniProt Q9NY46); experiment: Inhibition of human NaV1.3 expressed in HEK cells by electrophysiological method; format: cell-based
Rattus norvegicus [21] = experiment: Toxicity in rat assessed as decrease in heart rate at 100 to 500 mg/kg, po; format: organism-based; conditions: in vivo
[22] = molecular target: Sodium channel protein type 9 subunit alpha (Homo sapiens, UniProt Q15858); experiment: Inhibition of human NaV1.7
Tibial nerve [23] = experiment: Effect on heat evoked afferent firing in rat skin-tibial nerve at 0.01 to 1 uM; format: functional, tissue-based
How it was run: (§2)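 Compound was applied to the isolated skin-tibial nerve preparation at 0.01, 0.03, 0.1, 0.3 and 1 µM. Heat-evoked afferent firing and ongoing nerve activity were recorded.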

[24] = Ratio of drug level in rat at 100 mg/kg, po to IC50 for rat NaV1.3; format: ADME, organism-based; conditions: in vivo
CYP2C9 = CYP2C9 (Homo sapiens, UniProt P11712); experiment: Inhibition of CYP2C9 (unknown origin) at 3 uM by high throughput assay relative to control; format: ADME
[25] = molecular target: Sodium channel protein type 2 subunit alpha (Homo sapiens, UniProt Q99250); experiment: Inhibition of human NaV1.2
Tibial nerve [26] = experiment: Effect on ongoing nerve activity in rat skin-tibial nerve at 0.01 to 1 uM; format: functional, tissue-based; how it was run: as §2
[27] = molecular target: T1, Sodium channel protein type 3 subunit alpha; experiment: Inhibition of NaV1.3 (unknown origin) expressed in HEK293 cells by CC2-DMPE/DiSBAC2(3) dye-based FRET assay; format: cell-based
[28] = molecular target: Sodium channel protein type 3 subunit alpha (Rattus norvegicus, UniProt P08104); experiment: Inhibition of rat NaV1.3 by electrophysiological method
[29] = molecular target: Sodium channel protein type 9 subunit alpha (Rattus norvegicus, UniProt O08562); experiment: Inhibition of rat NaV1.7
[30] = molecular target: Sodium channel protein type 4 subunit alpha (Homo sapiens, UniProt P35499); experiment: Inhibition of human NaV1.4

T1 sequence (Q9NY46 whole entry): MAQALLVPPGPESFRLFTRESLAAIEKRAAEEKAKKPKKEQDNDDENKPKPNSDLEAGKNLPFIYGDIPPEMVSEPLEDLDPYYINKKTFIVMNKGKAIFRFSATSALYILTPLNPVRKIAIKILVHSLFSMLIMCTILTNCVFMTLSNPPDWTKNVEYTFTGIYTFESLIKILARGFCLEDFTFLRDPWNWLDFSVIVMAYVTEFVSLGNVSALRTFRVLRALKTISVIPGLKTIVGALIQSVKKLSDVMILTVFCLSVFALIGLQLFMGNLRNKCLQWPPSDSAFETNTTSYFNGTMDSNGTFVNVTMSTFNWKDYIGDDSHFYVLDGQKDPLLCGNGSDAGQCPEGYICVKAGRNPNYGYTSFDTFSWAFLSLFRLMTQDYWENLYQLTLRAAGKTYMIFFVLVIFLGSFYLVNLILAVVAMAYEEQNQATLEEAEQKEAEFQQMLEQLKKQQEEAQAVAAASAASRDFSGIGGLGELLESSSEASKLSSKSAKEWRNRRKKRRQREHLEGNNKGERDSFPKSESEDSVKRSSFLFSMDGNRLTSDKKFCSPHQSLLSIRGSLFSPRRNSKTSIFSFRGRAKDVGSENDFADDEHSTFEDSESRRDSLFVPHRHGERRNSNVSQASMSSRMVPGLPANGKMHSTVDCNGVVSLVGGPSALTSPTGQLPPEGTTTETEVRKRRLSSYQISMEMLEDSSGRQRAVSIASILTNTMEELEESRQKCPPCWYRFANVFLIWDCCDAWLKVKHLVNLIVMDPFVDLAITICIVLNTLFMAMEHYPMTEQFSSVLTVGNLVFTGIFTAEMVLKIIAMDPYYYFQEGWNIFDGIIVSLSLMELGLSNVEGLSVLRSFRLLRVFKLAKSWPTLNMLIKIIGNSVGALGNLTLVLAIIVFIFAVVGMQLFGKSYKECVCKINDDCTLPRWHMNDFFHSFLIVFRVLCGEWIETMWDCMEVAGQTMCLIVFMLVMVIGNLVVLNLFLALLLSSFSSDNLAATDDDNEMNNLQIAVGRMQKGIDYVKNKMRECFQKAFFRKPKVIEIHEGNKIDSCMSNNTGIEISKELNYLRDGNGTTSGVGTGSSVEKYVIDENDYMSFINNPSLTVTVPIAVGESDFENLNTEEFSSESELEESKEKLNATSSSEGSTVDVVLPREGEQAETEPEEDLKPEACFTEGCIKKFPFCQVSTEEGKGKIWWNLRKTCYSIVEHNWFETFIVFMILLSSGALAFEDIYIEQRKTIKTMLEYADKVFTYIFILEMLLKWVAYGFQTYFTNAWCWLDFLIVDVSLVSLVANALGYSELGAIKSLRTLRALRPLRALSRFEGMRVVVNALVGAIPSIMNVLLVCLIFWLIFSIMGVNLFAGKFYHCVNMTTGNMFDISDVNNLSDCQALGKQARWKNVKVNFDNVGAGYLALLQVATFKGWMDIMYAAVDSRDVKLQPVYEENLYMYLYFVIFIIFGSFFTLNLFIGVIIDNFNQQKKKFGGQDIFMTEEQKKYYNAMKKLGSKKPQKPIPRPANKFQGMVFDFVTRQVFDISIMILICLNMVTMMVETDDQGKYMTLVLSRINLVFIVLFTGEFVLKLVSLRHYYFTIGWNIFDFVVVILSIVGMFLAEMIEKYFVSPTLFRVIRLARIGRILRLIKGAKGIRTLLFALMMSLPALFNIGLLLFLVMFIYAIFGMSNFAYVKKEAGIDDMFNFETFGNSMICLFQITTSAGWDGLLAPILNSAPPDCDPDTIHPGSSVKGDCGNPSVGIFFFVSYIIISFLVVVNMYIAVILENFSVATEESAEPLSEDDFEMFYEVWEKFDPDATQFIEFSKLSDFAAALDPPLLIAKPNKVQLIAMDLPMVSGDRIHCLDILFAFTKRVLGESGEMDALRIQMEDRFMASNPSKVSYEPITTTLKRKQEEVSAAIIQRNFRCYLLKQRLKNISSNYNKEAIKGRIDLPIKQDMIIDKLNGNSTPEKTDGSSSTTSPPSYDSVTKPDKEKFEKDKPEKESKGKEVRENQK
Sodium channel protein type 2 subunit alpha, sequence (Q99250 whole entry): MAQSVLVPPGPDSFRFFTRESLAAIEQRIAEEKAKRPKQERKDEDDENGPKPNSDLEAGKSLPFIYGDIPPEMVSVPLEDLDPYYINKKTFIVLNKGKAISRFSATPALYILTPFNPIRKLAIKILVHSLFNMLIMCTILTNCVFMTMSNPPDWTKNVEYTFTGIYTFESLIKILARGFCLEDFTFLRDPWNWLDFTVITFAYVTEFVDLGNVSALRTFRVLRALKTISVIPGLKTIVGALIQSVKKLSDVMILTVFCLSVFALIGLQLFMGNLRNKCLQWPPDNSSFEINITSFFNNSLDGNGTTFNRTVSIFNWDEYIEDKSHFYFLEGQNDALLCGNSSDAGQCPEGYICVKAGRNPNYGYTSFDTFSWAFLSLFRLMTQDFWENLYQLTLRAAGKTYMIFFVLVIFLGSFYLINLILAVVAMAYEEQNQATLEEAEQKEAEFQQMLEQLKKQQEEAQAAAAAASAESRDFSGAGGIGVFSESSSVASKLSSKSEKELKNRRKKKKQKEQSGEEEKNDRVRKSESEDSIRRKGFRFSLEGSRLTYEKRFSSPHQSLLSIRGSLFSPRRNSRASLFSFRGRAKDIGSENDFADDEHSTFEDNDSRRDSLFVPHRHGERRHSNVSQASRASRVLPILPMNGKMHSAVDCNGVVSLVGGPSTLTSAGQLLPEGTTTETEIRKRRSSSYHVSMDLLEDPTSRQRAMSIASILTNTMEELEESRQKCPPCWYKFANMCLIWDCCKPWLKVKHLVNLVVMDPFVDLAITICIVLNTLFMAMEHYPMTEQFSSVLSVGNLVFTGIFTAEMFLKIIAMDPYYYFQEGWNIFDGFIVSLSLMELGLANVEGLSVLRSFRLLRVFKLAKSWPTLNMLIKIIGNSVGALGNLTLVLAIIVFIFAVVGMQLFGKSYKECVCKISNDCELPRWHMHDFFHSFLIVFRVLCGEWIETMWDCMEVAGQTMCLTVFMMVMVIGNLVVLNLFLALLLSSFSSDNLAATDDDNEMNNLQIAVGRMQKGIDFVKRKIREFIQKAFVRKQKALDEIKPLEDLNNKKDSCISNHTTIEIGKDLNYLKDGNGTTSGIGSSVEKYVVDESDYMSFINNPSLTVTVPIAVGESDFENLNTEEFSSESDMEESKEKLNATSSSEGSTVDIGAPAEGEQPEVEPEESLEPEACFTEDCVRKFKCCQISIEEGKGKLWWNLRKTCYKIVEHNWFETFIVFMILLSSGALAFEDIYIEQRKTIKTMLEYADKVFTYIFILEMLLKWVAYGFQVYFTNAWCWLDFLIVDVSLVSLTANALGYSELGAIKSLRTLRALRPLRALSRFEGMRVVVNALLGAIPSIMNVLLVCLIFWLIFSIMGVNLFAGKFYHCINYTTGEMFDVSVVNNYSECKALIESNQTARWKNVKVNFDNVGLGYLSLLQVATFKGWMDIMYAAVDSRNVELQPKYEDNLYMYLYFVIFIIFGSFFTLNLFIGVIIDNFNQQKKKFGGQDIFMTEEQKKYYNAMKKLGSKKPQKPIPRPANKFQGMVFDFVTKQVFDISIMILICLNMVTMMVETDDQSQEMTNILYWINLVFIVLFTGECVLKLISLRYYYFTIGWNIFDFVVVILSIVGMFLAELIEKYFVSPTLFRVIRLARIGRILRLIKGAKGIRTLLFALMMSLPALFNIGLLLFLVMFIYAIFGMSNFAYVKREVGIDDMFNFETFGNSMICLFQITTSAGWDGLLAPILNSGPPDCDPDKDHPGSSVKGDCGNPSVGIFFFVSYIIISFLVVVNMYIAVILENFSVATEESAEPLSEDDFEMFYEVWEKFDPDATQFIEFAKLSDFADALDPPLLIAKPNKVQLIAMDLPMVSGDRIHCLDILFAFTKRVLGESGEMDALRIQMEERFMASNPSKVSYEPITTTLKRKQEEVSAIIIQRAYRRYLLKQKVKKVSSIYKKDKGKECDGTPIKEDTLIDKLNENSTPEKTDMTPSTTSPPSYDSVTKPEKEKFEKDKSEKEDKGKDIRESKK
CYP2C9, sequence (P11712 whole entry): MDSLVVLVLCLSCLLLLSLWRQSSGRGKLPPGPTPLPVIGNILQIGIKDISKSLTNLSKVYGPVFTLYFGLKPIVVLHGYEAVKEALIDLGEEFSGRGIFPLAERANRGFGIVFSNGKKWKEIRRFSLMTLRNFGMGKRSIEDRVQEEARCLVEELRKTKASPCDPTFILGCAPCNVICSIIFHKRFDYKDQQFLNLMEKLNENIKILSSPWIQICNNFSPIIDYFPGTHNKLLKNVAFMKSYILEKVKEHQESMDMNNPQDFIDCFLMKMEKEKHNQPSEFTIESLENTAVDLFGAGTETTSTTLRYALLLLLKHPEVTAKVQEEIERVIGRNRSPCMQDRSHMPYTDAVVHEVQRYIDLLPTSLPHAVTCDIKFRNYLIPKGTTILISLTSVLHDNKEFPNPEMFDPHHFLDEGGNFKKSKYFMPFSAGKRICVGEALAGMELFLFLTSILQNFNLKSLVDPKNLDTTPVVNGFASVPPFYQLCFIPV
CYP3A4, sequence (P08684 whole entry): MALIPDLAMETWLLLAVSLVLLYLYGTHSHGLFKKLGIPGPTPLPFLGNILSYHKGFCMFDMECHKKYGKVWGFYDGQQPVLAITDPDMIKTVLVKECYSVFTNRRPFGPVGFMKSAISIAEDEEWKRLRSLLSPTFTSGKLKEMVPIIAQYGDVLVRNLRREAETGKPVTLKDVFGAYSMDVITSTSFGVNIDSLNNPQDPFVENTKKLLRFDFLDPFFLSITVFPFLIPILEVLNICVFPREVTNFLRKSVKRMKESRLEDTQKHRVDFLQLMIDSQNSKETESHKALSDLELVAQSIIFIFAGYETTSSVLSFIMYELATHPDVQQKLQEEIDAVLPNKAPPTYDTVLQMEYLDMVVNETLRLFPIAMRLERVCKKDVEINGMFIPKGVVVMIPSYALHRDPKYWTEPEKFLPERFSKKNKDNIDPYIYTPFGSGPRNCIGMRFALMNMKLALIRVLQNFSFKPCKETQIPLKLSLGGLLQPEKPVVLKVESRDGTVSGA

Q: What does the source list for `O=C(NCc1ccc(OC(F)(F)F)c(Cl)c1)c1ccc(S(=O)(=O)Nc2nccs2)c(F)c1`?
A: Activity (Rattus norvegicus [1]): Toxic; IC50 [2]: 20 nM; IC50 [3]: 1050 nM; Vd [4]: 1.1 L/kg; IC50 [5]: 17700 nM; Ratio [6]: <= 15; Ratio [7]: 62; IC50 [8]: 15800 nM; Activity (Rattus norvegicus [9]): Toxic; bioavailability [10]: 58%; efflux ratio (MDR1): 3.5; logD [11]: 3.3; fraction unbound [12]: 0.002; solubility [13]: 12 µg/mL (≈ 23.5 µM); IC50 [14]: 12400 nM; fraction unbound [15]: < 0.002; clearance [16]: 3.9 mL/min/kg; inhibition at 3 µM (CYP3A4): 66%; pKa [17]: 6.4; fraction unbound [18]: 0.002; microsomal CLint [19]: < 8 µL/min/mg; IC50 [20]: 11 nM; Activity (Rattus norvegicus [21]): Toxic; IC50 [22]: 289 nM; Activity (Tibial nerve [23]): inactive; Ratio [24]: 12; inhibition at 3 µM (CYP2C9): 66%; IC50 [25]: 429 nM; Activity (Tibial nerve [26]): inactive

Q: For `O=S(=O)(Nc1nccs1)c1ccc(S(=O)(=O)N2CCC(c3cccc(C(F)(F)F)n3)CC2)cc1F`, which IC50 [20] is on record?
A: 1640 nM

Q: With `O=S(=O)(Nc1nccs1)c1ccc(-c2nnc(Cc3ccc(Cl)c(Cl)c3)[nH]2)cc1` as the molecule, how does the IC50 [20] read?
A: 45 nM

Q: Which logD [11] does the source give for `O=C(NCc1ccc(OC(F)(F)F)c(Cl)c1)c1ccc(S(=O)(=O)Nc2nccs2)cc1` here?
A: 3.1

Q: What about the IC50 [20] of the same molecule?
A: 20 nM

Q: With `O=C(NCc1ccc(OC(F)(F)F)c(Cl)c1)c1ccc(S(=O)(=O)Nc2ncc(F)cn2)c(F)c1` as the molecule, how does the logD [11] read?
A: 2.1

Q: And the IC50 [20]?
A: 993 nM

Q: Which IC50 [20] does the source give for `O=S(=O)(Nc1nccs1)c1ccc(S(=O)(=O)N2CC[C@H](Oc3ccc(C(F)(F)F)cn3)C2)cc1F` here?
A: 851 nM

Q: Which results are given for `CN(Cc1ccc(OC(F)(F)F)c(Cl)c1)C(=O)c1ccc(S(=O)(=O)Nc2ncns2)c(F)c1`?
A: logD [11]: 1.3; IC50 [20]: 522 nM

Q: With `O=C(NCc1ccccc1)c1ccc(S(=O)(=O)Nc2nccs2)cc1` as the molecule, how does the IC50 [20] read?
A: 4450 nM

Q: With `O=C(COc1ccc(F)cc1)N1CCc2cc(S(=O)(=O)Nc3ncns3)ccc21` as the molecule, how does the logD [11] read?
A: 0.4

Q: And the IC50 [20]?
A: 1270 nM

Q: With `O=C(Cc1ccccc1)Nc1ccc(S(=O)(=O)Nc2nccs2)cc1` as the molecule, how does the IC50 [20] read?
A: 3790 nM

Q: For `O=S(=O)(Nc1nccs1)c1ccc(S(=O)(=O)N2CCCCC2c2cc(-c3ccccc3)[nH]n2)cc1F` (stereo not drawn), which IC50 [20] is on record?
A: 1830 nM

Q: Which IC50 [27] does the source give for `O=C1[C@@H](N2CC[C@H](c3cc(Cl)cc(Cl)c3)C2)CCN1c1ccc(S(=O)(=O)Nc2nccs2)cc1` here?
A: < 2000 nM

Q: For `O=S(=O)(CCc1ccc(C(F)(F)F)cc1)c1ccc(S(=O)(=O)Nc2nccs2)cc1`, which IC50 [20] is on record?
A: 155 nM

Q: For `O=C(c1ccc(S(=O)(=O)Nc2ncns2)c(F)c1)N1CCC(c2ccnc(C(F)(F)F)n2)CC1`, which IC50 [20] is on record?
A: 6680 nM

Q: For `O=C(COc1ccc(F)cc1)N1CCc2cc(S(=O)(=O)Nc3nccs3)ccc21`, which logD [11] is on record?
A: 1.8

Q: What about the IC50 [20] of the same molecule?
A: 2510 nM

Q: With `O=C(Nc1ccc(S(=O)(=O)Nc2nccs2)cc1)C(c1ccccc1)c1ccccc1` as the molecule, how does the IC50 [2] read?
A: 32 nM

Q: What about the IC50 [3] of the same molecule?
A: 10300 nM

Q: What about the IC50 [8] of the same molecule?
A: 9200 nM

Q: What about the IC50 [28] of the same molecule?
A: 6 nM

Q: What about the efflux ratio (MDR1) of the same molecule?
A: 30

Q: And the logD [11]?
A: 3.3

Q: What about the solubility [13] of the same molecule?
A: 268 µg/mL (≈ 596 µM)

Q: What about the IC50 [29] of the same molecule?
A: 68 nM

Q: And the IC50 [14]?
A: 3000 nM

Q: What about the microsomal CLint [19] of the same molecule?
A: 15 µL/min/mg

Q: And the IC50 [20]?
A: 17 nM

Q: What about the IC50 [30] of the same molecule?
A: 10000 nM

Q: What about the IC50 [22] of the same molecule?
A: 5200 nM

Q: What about the inhibition at 3 µM (CYP2C9) of the same molecule?
A: 79%

Q: And the IC50 [25]?
A: 393 nM

From ChEMBL document CHEMBL4257443, “The discovery of a potent Nav1.3 inhibitor with good oral pharmacokinetics” (Medchemcomm, 2017)
